The list is not random: actives were taken first. Their share in the collection is about 1.9%.
MBD2 inh: inhibitors of human MBD2 binding to methylated oligonucleotide; 370,000 tested, 0.31% active; AID 686964; inhibition, % at 4.4 µM; TR-FRET; Q9UBB5; in the data active = inhibition above about 13%
Tn7 DDE FP: disrupts Tn7 cyclic peptide binding to fibrin D-Dimer-E complex | 370,000 tested, 0.13% active | inhibition, % at 8.3 µM | FP displacement of FITC-Tn7 peptide from fibrin DD(E); 0% = median of compound wells per plate;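 active = inhibition above the mean of compounds falling within the control limits plus 3 SD of them, cut at about 14% in these data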;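 also: 0% = plate median of compound wells and 100% = 10 µM Aha-Tn7 peptide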
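Assay system: Human fibrin DD(E) protein | Medium: Tris buffer with calcium and detergent, pH 7.8 | Reagent: 0.1 µM fluorescent Tn7 | Compound dosing: Single point at 8.3 µM | Times: 10 min preincubation, 3 h with tracer, room temperature | Detection: Fluorescence polarization of the labelled Tn7 tracer | Controls: Aha-Tn7 high control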
TDP2 absorb: blocks human TDP2 phosphodiesterase activity; AID 720702; 370,000 tested, 0.34% active; recombinant TDP2, T5PNP hydrolysis, p-nitrophenol absorbance 415 nm; O95551; inhibition, % at 12.8 µM;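 active = inhibition above the mean of all tested compounds plus 3 SD, set per campaign, cut at about 25% in these data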;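 also: 0% = DMSO with enzyme and 100% = buffer with substrate but no TDP2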
Target sequence (O95551 whole entry, looked up): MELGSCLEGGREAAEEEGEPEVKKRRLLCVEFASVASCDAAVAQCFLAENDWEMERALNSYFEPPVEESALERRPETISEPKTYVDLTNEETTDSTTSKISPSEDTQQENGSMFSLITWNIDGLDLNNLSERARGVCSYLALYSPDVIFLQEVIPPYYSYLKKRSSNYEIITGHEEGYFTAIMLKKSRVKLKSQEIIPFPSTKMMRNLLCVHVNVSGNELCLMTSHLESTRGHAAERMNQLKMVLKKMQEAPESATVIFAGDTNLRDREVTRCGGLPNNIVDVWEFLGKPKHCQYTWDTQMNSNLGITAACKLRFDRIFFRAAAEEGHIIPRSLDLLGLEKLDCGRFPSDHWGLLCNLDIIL
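Material: recombinant human TDP2; quantity: TDP2 enzyme at 120 nM final; medium: Tris-HCl pH 7.5 with MgCl2; compound: single concentration, 12.8 µM nominal, with 1% DMSO; incubation: 2 h enzyme incubation at 37 °C; signal: epi absorbance; measure: percent inhibition; benchmarks: high control without enzyme, low control DMSO plus TDP2; repeats: singlicate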
LEDGF integ inh: blocks HIV-1 LEDGF/p75-dependent DNA integration | TR-FRET IN-LEDGF/p75 DNA integration, Eu/Cy5 | inhibition, % at 3.7 µM | 370,000 tested, 0.64% active | AID 743269;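 active = inhibition above the screen-wide mean plus 3 SD, cut at about 13% in these data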;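 also: signal is the Cy5 over europium emission ratio at 671 and 618 nm; 0% = plate median of compound wells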
Tn6 DDE FP: inhibitors of Tn6 peptide binding to human fibrin DD(E); Fibrin DD(E) TRITC-Tn6 fluorescence polarization displacement; inhibition, % at 8.3 µM; P02675; 370,000 tested, 0.21% active;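 active = inhibition above a per-campaign cutoff: mean of compounds within control limits plus 3 SD, cut at about 15% in these data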;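 also: 0% = median of all compound wells on the plate and 100% = blocking peptide control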
UHRF1 MBD2 ctr: human UHRF1 methylated DNA binding inhibitors; Q96T88; UHRF1 binding to methylated oligo, TR-FRET; inhibition, % at 4.4 µM; 370,000 tested, 0.75% active; AID 687016; in the data active = inhibition above about 21%;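 also: UHRF1 SRA domain binding a hemimethylated CpG hairpin DNA probe; 0% = median of test compound wells and 100% = reference inhibitor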
IN multimer act: HIV-1 integrase multimerization activation, counter-screen | 2,000 tested, 17% active | shares compounds with LEDGF integ inh | TR-FRET HIV-1 integrase multimerization, biochemical | activation, % at 7.7 µM; in the data active = activation above about 8.9%
TR-FRET interf: TR-FRET optical interference, LEDGF/p75 integration counter-screen; shares compounds with LEDGF integ inh; 2,000 tested, under 10 active; inhibition, % at 7.7 µM; TR-FRET optical interference counterscreen, HIV-1 IN multimerization;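 active = inhibition above the mean over all tested compounds plus 3 SD, which no compound reached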;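 also: 0% = integrase with antibodies and DMSO and 100% = antibodies without integrase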
LEDGF integ conf: confirmation of HIV-1 LEDGF/p75-dependent integration inhibitors; inhibition, % at 3.7 µM; AID 1053136; 2,000 tested, 36% active; shares compounds with LEDGF integ inh; TR-FRET LEDGF/p75-dependent HIV-1 integration, biochemical; in the data active = inhibition above about 14%
Numbers without * were called inactive; · = no result shown.

SMILES	MBD2 inh	Tn7 DDE FP	TDP2 absorb	LEDGF integ inh	Tn6 DDE FP	UHRF1 MBD2 ctr	IN multimer act	TR-FRET interf	LEDGF integ conf
Cc1c(NS(=O)(=O)c2ccccc2)ccc([N+](=O)[O-])c1Cl	-4	-6	-8	2	2	1	·	·	·
COc1cc(CCN)c(OC)cc1C	-2	1	9	2	0	0	·	·	·
CC(Cc1ccc(O)cc1)NCC(O)c1ccc(O)c(O)c1 (stereo not drawn)	-7	-3	-5	35*	-2	0	10*	-51	63*
C=CCn1c(O)c(C=Nc2ccc(N(CC)CC)cc2)c(=O)[nH]c1=O	-2	-6	15	30*	0	1	2	-9	-1
COc1ccc(-c2ccc(OC)c(OC)c2OC)cc1	2	3	1	-12	4	-1	·	·	·
CN(C)[C@@H]1C(=O)C(C(N)=O)=C(O)[C@@]2(O)C(=O)C3=C(O)c4c(O)ccc(Cl)c4[C@@](C)(O)C3C[C@@H]12 (stereo partly drawn)	-3	-3	-8	28*	-15	10	14*	-69	28*
Cc1ccc(N2C(=O)NC(=O)/C(=C/c3cnn(-c4ccc(C)cc4)c3)C2=O)cc1	-7	-2	5	1	1	0	·	·	·
COc1ccc(C(SCC(NC(=O)OCc2ccccc2)C(=O)O)c2ccc(OC)cc2)cc1 (stereo not drawn)	-3	7	-3	-3	-2	0	·	·	·
CC1CCCN(C(=O)CCl)C1 (stereo not drawn)	0	-7	7	71*	-5	-1	0	-1	-4
Cc1ccccc1-n1c(O)c(C=Nc2ccc(N(C)C)cc2)c(=O)[nH]c1=O	-4	1	8	19*	2	2	5	-26	-12

Bioassay records deposited in PubChem by The Scripps Research Institute Molecular Screening Center.
